Experimental data from PMC3734847 (Integrative biology : quantitative biosciences from nano to …, 2012).
Values joined by “and” are separate entries in the source; they are usually repeats but may differ in a detail not shown here. Equal entries are not always repeated. “Also recorded” adds a separate entry of the source. Where two headings read alike, the source gives them in different places.

Key:
Tu212 SCC cells = assay: Neutral Red dye cell viability; assay type: cell-based, human
Procedure, shortened: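 Tu212 cells grown in DMEM/F12 with 10% FBS, penicillin/streptomycin and 2 mM L-glutamine at 37°C, 5% CO2. Plated in 96 wells and left overnight to adhere. Test compound (0–20 μM) or 0.1% DMSO vehicle added in triplicate. Neutral Red (50 μg/mL in fresh medium) added for 30 min at 37°C, then two PBS washes. Dye eluted with 0.5 N HCl/35% ethanol and read at OD570. Blank subtracted and triplicates averaged.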

[1] = Aqueous solubility by laser nephelometry; assay type: physicochemical; conditions: phosphate buffered saline with 1% DMSO, pH 7.4
Tu212 SCC xenografts [2] = assay: EF31 i.p. therapy of Tu212 SCC xenografts in female athymic nude mice; assay type: in vivo
[3] = Pharmacokinetic study of EF31 i.p. in mice; assay type: in vivo, ND4 Swiss Webster mice; conditions: mouse; for AUC(0-inf) / Vd/F / half-life / Cmax / Tmax: male, ND4 Swiss Webster, plasma, ip; for Cmax / Tmax: mouse plasma; for Tmax: DMSO/0.5% CMC (10%/90%)
Procedure, shortened: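 Male ND4 Swiss Webster mice (25–30 g) got one i.p. dose of 12.5 or 25 mg/kg in 10% DMSO/0.5% CMC. One submandibular blood sample per mouse, under ketamine/xylazine, at 0.08, 0.25, 0.5, 1, 2, 3, 4 or 6 h (n=3/time point). Heparinized plasma stored at −80°C, deproteinated with acetonitrile and run on LC/MS/MS with internal standard.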

NF-κB signaling pathway = assay: Western blotting of xenograft tumor extracts for the NF-κB signaling pathway; assay type: in vivo, athymic nude mice; conditions: 6 weeks, Western blot
Procedure, shortened: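 Tu212 cells (2 × 10^6) implanted s.c. in female athymic nude mice. Mice (n=10/group) dosed i.p. once daily, 5 days/week, with test compound at 12.5 or 25 mg/kg, or with vehicle (0.5% CMC/10% DMSO in water). Tumors lysed in RIPA buffer with protease inhibitors for 30 min on ice, then cleared at 13,000 rpm for 15 min at 4°C. 100 μg protein run on 10% SDS-PAGE and transferred to PVDF.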

[4] = Serum chemistry profile and pathologic examination of normal organs; assay type: in vivo, mice; conditions: 12.5 and 25 mg/kg i.p.
Tu212 SCC xenografts [5] = assay: H & E staining and immunohistochemistry of xenograft tumor tissues; assay type: in vivo, athymic nude mice
[6] = 12.5 mg/kg, 12.5 mg/kg i.p. single dose
[7] = 25 mg/kg, 25 mg/kg i.p. single dose
[8] = 12.5 and 25 mg/kg i.p., dose-dependent

Which IC50 (Tu212 SCC cells; read-out: IC50, viable cells, Tu212 cells, Neutral Red Dye assay, 0–20 μM, triplicate, 48 hours (Fig. 1 legend; methods: 72 h)) does the source give for O=C1/C(=C/c2ccccc2F)CNC/C1=C\c1ccccc1F [EF24, reference compound] here?
Its IC50 is 8 µM.

What does the source list for O=C1C(=Cc2ccccn2)CNCC1=Cc1ccccn1 [EF31, 3,5-bis(2-pyridinylmethylidene)-4-piperidone]?
IC50 (Tu212 SCC cells; Homo sapiens, TU212, read-out: IC50, viable cells): 7 µM; solubility at 90 min [1]: 13 µg/mL and 47 µM; tumor size vs vehicle control (Tu212 SCC xenografts [2]; 12.5 mg/kg i.p. once/day 5 days/week, n = 10, p < 0.05–0.01): reduced tumor size significantly; dose relative to maximally tolerated dose (MTD) (Tu212 SCC xenografts [2]; 25 mg/kg i.p.): may be above the maximally tolerated dose; animals died, apparently due to treatment (Tu212 SCC xenografts [2]; 25 mg/kg i.p. group, n = 10): three; tumor size / tumor growth vs vehicle control (Tu212 SCC xenografts [2]; 25 mg/kg i.p. once/day 5 days/week, n = 10, p < 0.05–0.01): inhibited tumor growth almost completely; also recorded: reduced tumor size significantly; temporary reduction of body weight (Tu212 SCC xenografts [2]; 25 mg/kg i.p., on average, regained as treatment continued): ~ 10%; suppression of tumor growth, dose dependence (Tu212 SCC xenografts [2]; 12.5 and 25 mg/kg i.p. daily 5 days a week for over one month): dose-dependent suppression of tumor growth; AUC(0-inf) ([3]; 12.5 mg/kg): 3390 ng·h/mL; Vd/F ([3]; 12.5 mg/kg): 11.5 L/kg; half-life ([3]; 12.5 mg/kg): 2.2 h; Cmax [3, 6]: 1070 ng/mL; Tmax [3, 6]: 0.25 h; AUC(0-inf) ([3]; 25 mg/kg): 7770 ng·h/mL; Vd/F ([3]; 25 mg/kg): 11.1 L/kg; half-life ([3]; 25 mg/kg): 2.4 h; Cmax [3, 7]: 2130 ng/mL; Tmax [3, 7]: 0.5 h; estimated volumes of distribution ([3]; 12.5 and 25 mg/kg i.p.): ~ 11 L/kg; level of phosphorylated IKKα in tumors vs control (NF-κB signaling pathway; 25 mg/kg i.p.): reduced; level of total IKKα in tumors vs control (NF-κB signaling pathway; 25 mg/kg i.p.): increased in a dose-dependent manner; level of IκBα phosphorylated at serine 32 and 36 in tumors (NF-κB signaling pathway; 12.5 and 25 mg/kg i.p.): increased; level of phosphorylated IKKβ in tumors (NF-κB signaling pathway; 12.5 and 25 mg/kg i.p.): reduced; level of phosphorylated NF-κB p65 at Ser276 in tumors (NF-κB signaling pathway; [8]): decreased; level of total IKKβ in tumors (NF-κB signaling pathway; [8]): increased; level of total IκBα in tumors (NF-κB signaling pathway; [8]): decreased; level of total p65 in tumors (NF-κB signaling pathway; [8]): decreased; pathologic examination (hematoxylin-eosin) of liver, kidneys, lungs and spleen ([4]; n = 5/group): normal; serum chemistry profile ([4]; treated mice, normal values from the University of Minnesota): all within the normal values; degree of IHC staining of phosphorylated IκBα in tumors (Tu212 SCC xenografts [5]; 0, 12.5 and 25 mg/kg i.p. daily 5 days a week for 5 weeks): stronger in tumors treated at 25 mg/kg than 12.5 mg/kg, which is stronger than that in the control; H & E staining of tumor tissues (Tu212 SCC xenografts [5]; 25 mg/kg i.p. daily 5 days a week for 5 weeks): tumor cells are replaced with fibrous scar tissue
